Values after ≈ are worked out from the molar mass of the structure shown.
Assays:
[1] = system: Mycobacterium tuberculosis; experiment: Antimycobacterial activity against Mycobacterium tuberculosis H37Rv by agar dilution method; type: functional
Outline: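 MIC by agar dilution on Middlebrook 7H11 agar supplemented with OADC, following an NCCLS-like procedure, run in duplicate. The MDR-TB clinical isolate was resistant to isoniazid, rifampicin, ethambutol and ofloxacin.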

[2] = system: Mycolicibacterium smegmatis; experiment: Antimycobacterial activity against Mycobacterium smegmatis MC2 by agar dilution method; type: functional
Outline: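 Agar dilution on Middlebrook 7H11 agar supplemented with OADC, following an NCCLS-like procedure; MIC determined in duplicate against M. smegmatis ATCC 14468 (MC²).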

Vero = experiment: Cytotoxicity against african green monkey Vero cells after 72 hrs by MTT assay; type: cell-based; details: Chlorocebus sabaeus
Outline: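 Vero mammalian cells were exposed to compounds for 72 h, with testing at 62.5 µg/ml. Viability was read as cellular conversion of MTT to formazan (non-radioactive cell proliferation kit), and IC50 was reported.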

[3] = Inhibition of Mycobacterium smegmatis DNA gyrase supercoiling activity; set-up: species or system Mycolicibacterium smegmatis
[4] = system: Mycobacterium tuberculosis; experiment: Antimycobacterial activity against Mycobacterium tuberculosis ATCC 35801 infected in CD1 mouse assessed as bacterial load in lung at 50 mg/kg, ip after 10 days; type: functional; details: route intraperitoneal
Outline: (§1)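 Six-week-old female CD-1 mice, six per group, infected intravenously via caudal vein with ~10⁷ viable M. tuberculosis ATCC 35801. Intraperitoneal dosing began 10 days after inoculation and ran 10 days. On day 35 post-infection, spleens and right lungs were removed and homogenized. Serial 10-fold dilutions were plated on 7H10 agar (37 °C, ambient air, 4 weeks). Log CFU compared against vehicle-treated controls.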

[5] = system: Mycobacterium tuberculosis; experiment: Antimycobacterial activity against Mycobacterium tuberculosis ATCC 35801 infected in CD1 mouse assessed as bacterial load in spleen at 50 mg/kg, ip after 10 days; type: functional; details: route intraperitoneal; outline: as §1
Mus musculus [6] = experiment: Phototoxicity in Swiss albino mouse assessed as ear thickness at 140 mg/kg, po after 4 hrs of irradiation; type: organism-based; set-up: dose 140 mg/kg, route oral; details: in vivo
Outline: (§2)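 Female Swiss albino mice (about 2 months, 20–25 g), fasted at least 18 h, received a single oral gavage of 140 mg/kg. Groups: six per group; lomefloxacin HCl 140 mg/kg; vehicle 0.5% aqueous sodium carboxymethylcellulose at 10 ml/kg. Mice were UV-irradiated for 4 h (about 18 J/cm²). Both ears were scored for erythema, edema and ear thickness (left/right averaged) pre-dose, at end of irradiation, and at about 24, 48, 72 and 96 h. Ear thickness change from baseline was tested by Student's t-tests.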

Mus musculus [7] = experiment: Phototoxicity in Swiss albino mouse assessed as ear thickness at 140 mg/kg, po after 24 hrs of irradiation; type: organism-based; set-up: dose 140 mg/kg, route oral; details: in vivo; outline: as §2
Mus musculus [8] = experiment: Phototoxicity in Swiss albino mouse assessed as ear thickness at 140 mg/kg, po after 48 hrs of irradiation; type: organism-based; set-up: dose 140 mg/kg, route oral; details: in vivo; outline: as §2
Mus musculus [9] = experiment: Phototoxicity in Swiss albino mouse assessed as ear thickness at 140 mg/kg, po after 72 hrs of irradiation; type: organism-based; set-up: dose 140 mg/kg, route oral; details: in vivo; outline: as §2
Mus musculus [10] = experiment: Phototoxicity in Swiss albino mouse assessed as ear thickness at 140 mg/kg, po after 96 hrs of irradiation; type: organism-based; set-up: dose 140 mg/kg, route oral; details: in vivo; outline: as §2
Mus musculus [11] = experiment: Phototoxicity in Swiss albino mouse assessed as erythema incidence at 140 mg/kg, po after 4 hrs of irradiation; type: organism-based; set-up: dose 140 mg/kg, route oral; details: in vivo; outline: as §2
Mus musculus [12] = experiment: Phototoxicity in Swiss albino mouse assessed as erythema incidence at 140 mg/kg, po after 24 hrs of irradiation; type: organism-based; set-up: dose 140 mg/kg, route oral; details: in vivo; outline: as §2
Mus musculus [13] = experiment: (§3) Phototoxicity in Swiss albino mouse assessed as erythema incidence at 140 mg/kg, po after 48 hrs of irradiation; type: organism-based; set-up: dose 140 mg/kg, route oral; details: in vivo; outline: as §2
Mus musculus [14] = experiment: as §3; type: organism-based; set-up: dose 140 mg/kg, route oral; details: in vivo; outline: as §2; remark: listed apart in the source
Mus musculus [15] = experiment: Phototoxicity in Swiss albino mouse assessed as erythema incidence at 140 mg/kg, po after 96 hrs of irradiation; type: organism-based; set-up: dose 140 mg/kg, route oral; details: in vivo; outline: as §2

SMILES	MIC [1]	MIC [2]	IC50 (Vero)	further results
O=C(O)c1c(=O)c2cc([N+](=O)[O-])c(N3CCN(C(c4ccccc4)c4ccc(Cl)cc4)CC3)cc2n2c1sc1ccccc12 (centres undefined)	5.01 µM (≈ 3.13 µg/mL)	40 µM (≈ 25 µg/mL)	50 µM	–
O=C(O)c1c(=O)c2cc(F)c(N3CCC(N4CCCCC4)CC3)cc2n2c1sc1ccccc12	0.39 µM (≈ 0.187 µg/mL)	6.53 µM (≈ 3.13 µg/mL)	130 µM	IC50 [3]: > 50 µg/mL
COc1ccc(CC2C3=C(CCCC3)CCN2c2cc3c(cc2F)c(=O)c(C(=O)O)c2sc4ccccc4n23)cc1 (centres undefined)	5.5 µM (≈ 3.13 µg/mL)	44 µM (≈ 25 µg/mL)	–	–
CC1CN(c2cc3c(cc2[N+](=O)[O-])c(=O)c(C(=O)O)c2sc4ccccc4n23)CC(C)O1 (centres undefined)	6.9 µM (≈ 3.13 µg/mL)	110 µM (≈ 50 µg/mL)	–	–
O=C(O)c1c(=O)c2cc([N+](=O)[O-])c(N3CCC(n4c(=O)[nH]c5cc(Cl)ccc54)CC3)cc2n2c1sc1ccccc12	5.31 µM (≈ 3.13 µg/mL)	84.8 µM (≈ 50 µg/mL)	–	–
O=C(O)c1c(=O)c2cc(F)c(N3CCN(Cc4ccc5c(c4)OCO5)CC3)cc2n2c1sc1ccccc12	1.47 µM (≈ 0.781 µg/mL)	5.89 µM (≈ 3.13 µg/mL)	> 118 µM	–
O=C(O)c1c(=O)c2cc([N+](=O)[O-])c(N3CCC(O)(c4ccc(Cl)cc4)CC3)cc2n2c1sc1ccccc12	2.84 µM (≈ 1.56 µg/mL)	90.9 µM (≈ 50 µg/mL)	114 µM	–
COc1cc2c(cc1OC)CN(c1cc3c(cc1[N+](=O)[O-])c(=O)c(C(=O)O)c1sc4ccccc4n13)CC2	1.47 µM (≈ 0.781 µg/mL)	47 µM (≈ 25 µg/mL)	118 µM	–
COc1c(N2CCNC(C)C2)c(F)cc2c(=O)c(C(=O)O)cn(C3CC3)c12 (centres undefined) [GATIFLOXACIN]	1.04 µM (≈ 0.39 µg/mL)	2.08 µM (≈ 0.781 µg/mL)	> 155 µM	Log10 cfu [4]: 6.02; Log10 cfu [5]: 6.92
O=C(O)c1cn2c(n1)CN(c1cc3c(cc1F)c(=O)c(C(=O)O)c1sc4ccccc4n13)CC2	3.26 µM (≈ 1.56 µg/mL)	52.2 µM (≈ 25 µg/mL)	> 131 µM	–
O=C(O)c1c(=O)c2cc(F)c(N3CCC(O)(c4ccc(Cl)cc4)CC3)cc2n2c1sc1ccccc12	0.36 µM (≈ 0.188 µg/mL)	2.98 µM (≈ 1.56 µg/mL)	120 µM	IC50 [3]: 40 µg/mL (≈ 76.5 µM); Activity (Mus musculus [6]): 0.32 mm; Activity (Mus musculus [7]): 0.31 mm; Activity (Mus musculus [8]): 0.29 mm; Activity (Mus musculus [9]): 0.32 mm; Activity (Mus musculus [10]): 0.3 mm; Activity (Mus musculus [11]): Non-toxic; Activity (Mus musculus [12]): Non-toxic; Activity (Mus musculus [13]): Non-toxic; Activity (Mus musculus [14]): Non-toxic; Activity (Mus musculus [15]): Non-toxic
O=C(O)c1c(=O)c2cc(F)c(N3CCN(C(c4ccccc4)c4ccc(Cl)cc4)CC3)cc2n2c1sc1ccccc12 (centres undefined)	2.61 µM (≈ 1.56 µg/mL)	10.4 µM (≈ 6.25 µg/mL)	104 µM	–
O=C(O)c1c(=O)c2cc([N+](=O)[O-])c(N3CCC(N4CCCCC4)CC3)cc2n2c1sc1ccccc12	3.08 µM (≈ 1.56 µg/mL)	98.7 µM (≈ 50 µg/mL)	61.7 µM	–
COc1ccc(CC2C3=C(CCCC3)CCN2c2cc3c(cc2[N+](=O)[O-])c(=O)c(C(=O)O)c2sc4ccccc4n23)cc1 (centres undefined)	10.5 µM (≈ 6.25 µg/mL)	83.9 µM (≈ 50 µg/mL)	–	–
O=C(O)c1c(=O)c2cc(F)c(N3CCN(C(=O)C4COc5ccccc5O4)CC3)cc2n2c1sc1ccccc12 (centres undefined)	1.39 µM (≈ 0.778 µg/mL)	2.79 µM (≈ 1.56 µg/mL)	112 µM	IC50 [3]: > 50 µg/mL
CC(C)(C)NC(=O)C1c2ccccc2CCN1c1cc2c(cc1[N+](=O)[O-])c(=O)c(C(=O)O)c1sc3ccccc3n12 (centres undefined)	2.73 µM (≈ 1.56 µg/mL)	43.8 µM (≈ 25 µg/mL)	–	–
O=C(O)c1c(=O)c2cc(F)c(N3CCN(C(=O)c4ccco4)CC3)cc2n2c1sc1ccccc12	6.37 µM (≈ 3.13 µg/mL)	50.9 µM (≈ 25 µg/mL)	–	–
Cc1onc(-c2c(F)cccc2F)c1C(=O)N1CCN(c2cc3c(cc2F)c(=O)c(C(=O)O)c2sc4ccccc4n23)CC1	2.52 µM (≈ 1.56 µg/mL)	40.4 µM (≈ 25 µg/mL)	–	–
O=C(O)c1c(=O)c2cc([N+](=O)[O-])c(N3CCN(C(=O)C4COc5ccccc5O4)CC3)cc2n2c1sc1ccccc12 (centres undefined)	10.7 µM (≈ 6.25 µg/mL)	85.2 µM (≈ 50 µg/mL)	–	–

— ChEMBL document CHEMBL1142419, “Antimycobacterial activities of novel 2-(sub)-3-fluoro/nitro-5,12-dihydro-5-oxobenzothiazolo[3,2-a]quinoline-6-carboxylic acid” (Bioorg Med Chem, 2008)
